Test results published in ChEMBL document CHEMBL1833911, “Diastereoselective synthesis and bioactivity of long-chain anti-2-amino-3-alkanols” (Eur J Med Chem, 2011).
The source made the active and inactive calls. The calls are words filed in the database; no cut-off is given here.

Key:
[1] = Antiproliferative activity against human SHG44 cells after 24 hrs by cell counting kit-8 assay; assay type: functional, cell-based; conditions: SHG-44, 24 h
Method in brief: (§1)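 SHG-44 glioblastoma cells were maintained in DMEM with 10% FBS and penicillin/streptomycin at 37 °C under 5% CO2. They were seeded at 5000/well in DMEM with 1% FBS and grown overnight, then exposed for 24 h to compound (0.1–100 μM) or 0.1% DMSO vehicle. CCK-8 was added for 2 h at 37 °C and A450 read. Results were from triplicates, expressed as % of vehicle.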

Homo sapiens = organism: Homo sapiens; assay: Cytotoxicity against human SHG44 at 50 uM after 24 hrs by cell counting kit-8 assay; assay type: functional; method in brief: as §1
[2] = Growth inhibition of human SHG44 at 10 uM after 24 hrs by cell counting kit-8 assay; assay type: functional; conditions: SHG-44, 24 h, read-out: GI; method in brief: as §1
SHG44 = assay: Antiproliferative activity against human SHG44 cells at 0.1 to 100 uM after 24 hrs by cell counting kit-8 assay; assay type: functional, cell-based; method in brief: as §1

Row | SMILES | IC50 [1] [µM] | Activity (Homo sapiens) | inhibition of growth at 10 µM [2] [%] | Activity (SHG44)
1 | CCCCCCCCC[C@H](O)[C@H](N)CO | 4.41 | Active | 60 | –
2 | CCCCCCCCC[C@@H](O)[C@H](C)N | 7.96 | Active | 80 | –
3 | CCCCCCCCC[C@H](O)[C@@H](C)N | – | Active | – | –
4 | CCC/C=C\CCCC[C@H](O)[C@@H](C)N | – | Active | – | inactive
5 | CCCCCCCCCCC[C@@H](O)[C@H](C)N [XETOAMINOL C] | 4.5 | Active | 100 | –
6 | CC(C)CCCCCCC[C@H](O)[C@@H](C)N | – | Active | – | inactive
